Laboratory results published in ChEMBL document CHEMBL4364260, “Discovery of Ziresovir as a Potent, Selective, and Orally Bioavailable Respiratory Syncytial Virus Fusion Protein Inhibitor” (J Med Chem, 2019).

Assays:
[1] = AUC (0 to 24 hrs) in CD-1 mouse lung at 10 mg/kg/day, po administered via gavage and measured up to 24 hrs by LC/MS/MS analysis; assay type: ADME, organism-based; set-up: dose 10 mg/kg/day, time < 24 hr, route oral
[2] = AUC (0 to 24 hrs) in CD-1 mouse plasma at 10 mg/kg/day, po administered via gavage and measured up to 24 hrs by LC/MS/MS analysis; assay type: ADME, organism-based; set-up: dose 10 mg/kg/day, time < 24 hr, route oral
[3] = Cytotoxicity against human Hep2 cells assessed as reduction in cell viability after 5 days by CCK-8 assay; assay type: cell-based; conditions: HEp-2 cells
Method in brief: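 Uninfected HEp-2 cells (6000/well) were incubated 5 days with serially diluted compound. Viability was read by CCK-8, and CC50 is the concentration toxic to 50% of cells.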

[4] = Antiviral activity against Human respiratory syncytial virus A strain Long infected in human Hep2 cells assessed as reduction in virus induced cytopathic effect in presence of 40% FBS after 5 days by CCK-8 assay; assay type: functional, cell-based; conditions: HEp-2, 120 h
Method in brief: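 RSV Long CPE assay with 40% FBS in place of the standard 10%. HEp-2 cells at 6000/well were infected next day at MOI 0.02 and kept 5 days with serially diluted compound. CCK-8 viability gave the 50% effective concentration.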

[5] = Antiviral activity against Human respiratory syncytial virus A strain Long infected in human Hep2 cells assessed as reduction in virus induced cytopathic effect in presence of 10% FBS after 5 days by CCK-8 assay; assay type: functional, cell-based; conditions: HEp-2, 120 h
Method in brief: (§1)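 HEp-2 cells seeded at 6000/well and infected the next day at MOI 0.02, a dose that gives about 90% CPE by day 5. Serial compound dilutions were present throughout, in standard medium with 10% FBS. Viability was read by CCK-8 at day 5, and EC50 is the concentration that cuts CPE by 50%.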

[6] = Oral bioavailability in Wistar-Han rat at 10 mg/kg administered as single dose via gavage and measured up to 24 hrs by LC/MS/MS analysis; assay type: ADME, organism-based; conditions: in vivo
Method in brief: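 Male Wistar-Han rats, single dose, 2 mg/kg iv and 10 mg/kg po, run by standard procedures.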

Human orthopneumovirus [7] = assay: Antiviral activity against Human respiratory syncytial virus A2 infected in human Hep2 cells assessed as reduction in virus induced cytopathic effect after 5 days by CCK-8 assay; assay type: functional, organism-based; conditions: A2, HEp-2, 120 h
Method in brief: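 CPE protection assay in HEp-2 cells, 6000 per well, infected next day with RSV at MOI 0.02 to give about 90% cytopathic effect after 5 days. Serial compound dilutions were present during incubation. Cell viability was measured by CCK-8 at day 5 to give EC50.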

Human orthopneumovirus [8] = assay: Antiviral activity against Human respiratory syncytial virus B18537 infected in human Hep2 cells assessed as reduction in virus induced cytopathic effect in presence of 10% FBS after 5 days by CCK-8 assay; assay type: functional, organism-based; conditions: subgroup B / strain 18537, HEp-2, 120 h; method in brief: as §1
[9] = Antiviral activity against Human respiratory syncytial virus A 1177 clinical isolates infected in human Hep2 cells assessed as reduction in virus induced cytopathic effect in presence of 10% FBS after 5 days by CCK-8 assay; assay type: functional, cell-based; conditions: human respiratory syncytial virus, 1177, HEp-2, 120 h; method in brief: as §1
[10] = Antiviral activity against Human respiratory syncytial virus A strain Long infected in human Hep2 cells assessed as plaque reduction […] by chloro-1-naphthol staining-based assay; assay type: functional
Method in brief: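 HEp-2 monolayers in 12-well plates got 0.5 ml of 200 PFU/ml RSV Long with or without serial compound dilutions. After 2 h they were overlaid with DMEM/F12, 4% FBS, 0.55% agarose plus compound and incubated 3 days. Cells were fixed in 4% paraformaldehyde for 6 h and immunostained with anti-RSV mAb (1:300), then HRP anti-mouse. Plaques were developed with 4-chloro-1-naphthol/H2O2 and counted.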

[11] = Half-life in CD-1 mouse plasma at 10 mg/kg/day, po administered via gavage and measured up to 24 hrs by LC/MS/MS analysis; assay type: ADME, organism-based
[12] = Tmax in CD-1 mouse plasma at 10 mg/kg/day, po administered via gavage and measured up to 24 hrs by LC/MS/MS analysis; assay type: ADME, organism-based
[13] = Tmax in CD-1 mouse lung at 10 mg/kg/day, po administered via gavage and measured up to 24 hrs by LC/MS/MS analysis; assay type: ADME, organism-based
[14] = Clearance in CD-1 mouse at 5 mg/kg, iv or 50 mg/kg, po; assay type: ADME, organism-based; conditions: in vivo
Method in brief: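 Single-dose PK in CD-1 mice: 5 mg/kg iv, 50 mg/kg po. Dosed as a solution in 5% DMSO, 40% PEG400, 55% of 0.9% NaCl. Plasma CL, Vss, iv T1/2, AUC and F were derived.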

[15] = Clearance in cynomolgus monkey at 2 mg/kg, iv or 10 mg/kg, po; assay type: ADME, organism-based, Macaca fascicularis; conditions: in vivo
Method in brief: (§2)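 Cynomolgus monkeys got single doses of 2 mg/kg iv and 10 mg/kg po as a solution in 12.5% captisol in water. Plasma CL, Vss, iv T1/2, AUC and oral F were derived.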

[16] = Half-life in Sprague-Dawley rat at 2 mg/kg, iv; assay type: ADME, organism-based; conditions: in vivo
Method in brief: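 Rat single-dose PK: 2 mg/kg iv and 10 mg/kg po. Compound was given as a solution in 5% DMSO/40% PEG400/55% of 0.9% saline. Plasma CL, Vss, iv half-life, AUC and oral bioavailability were reported.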

[17] = AUC (0 to 24 hrs) in Sprague-Dawley rat at 10 mg/kg, po; assay type: ADME, organism-based; set-up: dose 10 mg/kg, time < 24 hr, route oral; conditions: in vivo
[18] = AUC (0 to 24 hrs) in cynomolgus monkey at 10 mg/kg, po; assay type: ADME, organism-based, Macaca fascicularis; set-up: dose 10 mg/kg, time < 24 hr, route oral; conditions: in vivo
Method in brief: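 Single-dose PK. Dog received 1 mg/kg iv or 10 mg/kg po, and cynomolgus monkey received 2 mg/kg iv or 10 mg/kg po. Both were given as a solution in 12.5% captisol in water. Plasma AUC was taken from the oral arm, with CL, Vss, iv T1/2 and F also derived.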

[19] = Oral bioavailability in cynomolgus monkey at 10 mg/kg; assay type: ADME, organism-based, Macaca fascicularis; conditions: in vivo; method in brief: as §2
[20] = molecular target: Fusion glycoprotein F0 (human respiratory syncytial virus) (UniProt Q89535); assay: Inhibition of Human respiratory syncytial virus Fusion protein assessed as reduction in protein-induced syncytia formation at 0.1 uM after 3 days by microscopic method relative to control
Chain of Fusion glycoprotein F0 (human respiratory syncytial virus) (Q89535 as listed by the source): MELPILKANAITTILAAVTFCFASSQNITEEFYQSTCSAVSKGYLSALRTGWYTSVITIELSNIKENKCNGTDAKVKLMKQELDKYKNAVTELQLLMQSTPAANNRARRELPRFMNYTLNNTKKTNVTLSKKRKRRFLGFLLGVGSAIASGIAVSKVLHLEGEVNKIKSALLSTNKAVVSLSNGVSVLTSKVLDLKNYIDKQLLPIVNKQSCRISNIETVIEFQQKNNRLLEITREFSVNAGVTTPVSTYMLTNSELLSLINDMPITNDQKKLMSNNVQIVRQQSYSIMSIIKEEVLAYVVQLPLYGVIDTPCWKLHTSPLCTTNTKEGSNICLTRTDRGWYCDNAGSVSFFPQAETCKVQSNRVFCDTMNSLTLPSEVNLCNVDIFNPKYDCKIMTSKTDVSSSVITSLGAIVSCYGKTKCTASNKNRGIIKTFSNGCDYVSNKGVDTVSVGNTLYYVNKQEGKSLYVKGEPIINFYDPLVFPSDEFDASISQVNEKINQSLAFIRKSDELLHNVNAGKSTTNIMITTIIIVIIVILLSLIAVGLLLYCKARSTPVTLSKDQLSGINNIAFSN
Method in brief: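 Serially diluted compound was added to cells expressing RSV-F. Cell-cell fusion (syncytia) was scored by microscopy three days after compound addition.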

[21] = Antiviral activity against Human respiratory syncytial virus A strain Long infected in BALB/c mouse assessed as log reduction in virus titer in lung at 12.5 mg/kg, po BID administered up to 8 hrs for 4 days relative to control; assay type: functional
Method in brief: (§3)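 Six-week-old female BALB/c mice, housed specific-pathogen-free, were anesthetized intraperitoneally with ketamine/xylazine and given RSV Long strain intranasally (5×10^5 PFU in 100 µL). Oral dosing was twice daily (0 h and 8 h) for 4 days, 12 mice per group. Mice were then euthanized with CO₂ and lungs harvested for viral titer, compared with vehicle.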

[22] = Antiviral activity against Human respiratory syncytial virus A strain Long infected in BALB/c mouse assessed as log reduction in virus titer in lung at 50 mg/kg, po BID administered up to 8 hrs for 4 days relative to control; assay type: functional; method in brief: as §3

## Cc1ccc2nc(N3CCS(=O)(=O)c4ccccc4C3)nc(NCC3(N)COC3)c2c1 [ZIRESOVIR]
[1]
  AUC at 24 h: 72400 ng·h/mL
[2]
  AUC at 24 h: 8380 ng·h/mL
[3]
  CC50 at 120 h: > 100000 nM
[4]
  EC50: 3 nM
  EC90: 8 nM
[5]
  EC50: 3 nM
  EC90: 5 nM
[6]
  bioavailability: 32%
Human orthopneumovirus [7]
  EC50: 2 nM
  EC90: 3 nM
Human orthopneumovirus [8]
  EC50: 2 nM
  EC90: 3 nM
[9]
  EC50: 4 nM
  EC90: 7 nM
[10]
  EC90: 10 nM
[11]
  half-life: 1.02 h
[12]
  Tmax: 0.25 h
[13]
  Tmax: 1 h
[14]
  clearance: 277 mL/min/kg
[15]
  clearance: 26 mL/min/kg
[16]
  half-life: 1.2 h
[17]
  AUC(0-t) at 24 h: 906 ng·h/mL
[18]
  AUC(0-t) at 24 h: 1440 ng·h/mL
[19]
  bioavailability: 22%
[20]
  inhibition: 100%
[21]
  FC: >1
[22]
  FC: 1.9
